{
  "source": "ChEMBL document CHEMBL1132441",
  "about": "“Further studies on oxygenated tryptamines with LSD-like activity incorporating a chiral pyrrolidine moiety into the side chain” (J Med Chem, 1999)",
  "key": {"Rattus norvegicus [1]": {"system": "Rattus norvegicus", "assay": "Percentage of rats selecting the drug liver at dose of 0.1 mg/kg", "type": "functional", "summary_of_the_method": "(§1)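 Male Sprague–Dawley rats were trained in a two-lever FR50 food-reinforced task to discriminate LSD (0.08 mg/kg) or DOI (0.4 mg/kg) from saline. Test drugs were given i.p. in 0.9% saline 30 min before the session. The lever first pressed 50 times was scored as selected, and the result is the percentage of rats selecting the drug lever.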"}, "Rattus norvegicus [2]": {"system": "Rattus norvegicus", "assay": "Substitution tests were carried out for the compound in LSD- trained rats dosed with 0.046 uM/kg drug and the binding data was reported", "type": "functional"}, "Rattus norvegicus [3]": {"system": "Rattus norvegicus", "assay": "Percentage of rats selecting the drug liver at dose of 0.4 mg/kg", "type": "functional", "summary_of_the_method": "as §1"}, "Rattus norvegicus [4]": {"system": "Rattus norvegicus", "assay": "Percentage of rats selecting the drug liver at dose of 0.2 mg/kg", "type": "functional", "summary_of_the_method": "as §1"}, "Rattus norvegicus [5]": {"system": "Rattus norvegicus", "assay": "Substitution tests were carried out for the compound in LSD- trained rats dosed with 0.02 mg/kg drug and the binding data was reported", "type": "functional"}, "Rattus norvegicus [6]": {"system": "Rattus norvegicus", "assay": "Percentage of rats selecting the drug liver at dose of 0.04 mg/kg", "type": "functional", "summary_of_the_method": "as §1"}, "Rattus norvegicus [7]": {"system": "Rattus norvegicus", "assay": "Percentage of rats selecting the drug liver at dose of 0.08 mg/kg", "type": "functional", "summary_of_the_method": "as §1"}, "Rattus norvegicus [8]": {"system": "Rattus norvegicus", "assay": "Percentage of rats selecting the drug liver at dose of 0.01 mg/kg", "type": "functional", "summary_of_the_method": "as §1"}, "Rattus norvegicus [9]": {"system": "Rattus norvegicus", "assay": "Percentage of rats selecting the drug liver at dose of 0.02 mg/kg", "type": "functional", "summary_of_the_method": "as §1"}, "[10]": {"target": "5-hydroxytryptamine receptor 2A (Rattus norvegicus) (UniProt P14842)", "sequence (P14842 whole entry)": "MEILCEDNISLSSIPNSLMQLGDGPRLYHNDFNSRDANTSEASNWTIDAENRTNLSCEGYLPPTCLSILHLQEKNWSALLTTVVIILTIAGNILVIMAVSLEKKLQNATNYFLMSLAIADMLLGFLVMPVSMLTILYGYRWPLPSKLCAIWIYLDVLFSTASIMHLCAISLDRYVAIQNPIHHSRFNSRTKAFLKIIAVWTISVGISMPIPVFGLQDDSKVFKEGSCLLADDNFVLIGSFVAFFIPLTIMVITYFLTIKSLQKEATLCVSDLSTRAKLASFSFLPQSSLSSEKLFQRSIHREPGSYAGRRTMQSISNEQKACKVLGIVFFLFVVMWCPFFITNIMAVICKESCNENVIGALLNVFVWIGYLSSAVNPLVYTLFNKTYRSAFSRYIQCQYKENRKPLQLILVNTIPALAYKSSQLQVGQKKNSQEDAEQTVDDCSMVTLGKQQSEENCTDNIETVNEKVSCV", "assay": "Compound was tested for binding affinity at 5-hydroxytryptamine 2A receptor sites in rat cortical homogenate using [125I]-2,5-Dimethoxy -4-iodoamphetamine (DOI).", "summary_of_the_method": "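Rat frontal cortex membranes were washed in 50 mM Tris-HCl pH 7.4 and preincubated at 37 °C in buffer with EDTA, pargyline, CaCl2 and ascorbate. They were incubated with [125I]DOI and test drug for 15 min at 37 °C, then filtered, and the filters were gamma-counted. Cinanserin (10 µM) defined nonspecific binding. Values come from at least three experiments, each in triplicate.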"}, "[11]": {"target": "5-hydroxytryptamine receptor 2A (Rattus norvegicus, UniProt P14842)", "sequence (P14842 whole entry)": "as above", "assay": "Compound was tested for binding affinity using [3H]MDL-100,907 at 5-hydroxytryptamine 2A receptor sites in rat cortical homogenate.", "summary_of_the_method": "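Membranes (200-400 µg protein) from rat frontal cortex homogenate were incubated with 0.2 nM [3H]MDL100907 and competing drug for 15 min at 37 °C. The buffer was Tris-HCl pH 7.4 with EDTA, pargyline, CaCl2 and ascorbate. Bound and free ligand were separated by GF/C filtration and read by scintillation counting. Nonspecific binding was taken with 10 µM cinanserin. […] values come from at least three experiments, each in triplicate.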"}, "Rattus norvegicus [12]": {"system": "Rattus norvegicus", "assay": "Percentage of rats selecting the drug liver at dose of 1.36 mg/kg", "type": "functional", "summary_of_the_method": "as §1"}, "Rattus norvegicus [13]": {"system": "Rattus norvegicus", "assay": "Percentage of rats selecting the drug liver at dose of 0.68 mg/kg", "type": "functional", "summary_of_the_method": "as §1"}, "Rattus norvegicus [14]": {"system": "Rattus norvegicus", "assay": "Percentage of rats selecting the drug liver at dose of 0.23 mg/kg", "type": "functional", "summary_of_the_method": "as §1"}, "Rattus norvegicus [15]": {"system": "Rattus norvegicus", "assay": "Percentage of rats selecting the drug liver at dose of 0.12 mg/kg", "type": "functional", "summary_of_the_method": "as §1"}, "Rattus norvegicus [16]": {"system": "Rattus norvegicus", "assay": "Substitution tests were carried out for the compound in DOI- trained rats dosed with 0.12 mg/kg drug and the binding data was reported", "type": "functional"}, "Rattus norvegicus [17]": {"system": "Rattus norvegicus", "assay": "Substitution tests were carried out for the compound in LSD- trained rats dosed with 0.06 mg/kg drug and the binding data was reported", "type": "functional"}, "Rattus norvegicus [18]": {"system": "Rattus norvegicus", "assay": "Substitution tests were carried out for the compound in LSD- trained rats dosed with 0.25 uM/kg drug and the binding data was reported", "type": "functional", "summary_of_the_method": "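Rats trained on LSD (0.08 mg/kg i.p.) versus saline under an FR50 two-lever food schedule received the test drug i.p. in 0.9% saline 30 min before the session. The lever first given 50 presses was scored as selected, giving %SDL. ED50 (95% CI) came from Litchfield–Wilcoxon log-probit analysis, and none was calculated where ≥50% of rats were disrupted.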"}, "Rattus norvegicus [19]": {"system": "Rattus norvegicus", "assay": "Percentage of rats selecting the drug liver at dose of 0.03 mg/kg", "type": "functional", "summary_of_the_method": "as §1"}, "Rattus norvegicus [20]": {"system": "Rattus norvegicus", "assay": "Percentage of rats selecting the drug liver at dose of 0.06 mg/kg", "type": "functional", "summary_of_the_method": "as §1"}, "Rattus norvegicus [21]": {"system": "Rattus norvegicus", "assay": "Substitution tests were carried out for the compound in DOI- trained rats dosed with 0.50 uM/kg drug and the binding data was reported", "type": "functional", "summary_of_the_method": "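Rats trained on DOI (0.4 mg/kg i.p.) versus saline under an FR50 two-lever food schedule received the test drug i.p. in saline 30 min before testing. Quantal scoring used the lever first reaching 50 presses to give %SDL. ED50 and 95% CI were obtained by the Litchfield–Wilcoxon log-probit method when a dose reached ≥80% SDL.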"}, "Rattus norvegicus [22]": {"system": "Rattus norvegicus", "assay": "Percentage of rats selecting the drug liver at dose of 0.65 mg/kg", "type": "functional", "summary_of_the_method": "as §1"}, "Rattus norvegicus [23]": {"system": "Rattus norvegicus", "assay": "Percentage of rats selecting the drug liver at dose of 0.33 mg/kg", "type": "functional", "summary_of_the_method": "as §1"}, "Rattus norvegicus [24]": {"system": "Rattus norvegicus", "assay": "Percentage of rats selecting the drug liver at dose of 0.16 mg/kg", "type": "functional", "summary_of_the_method": "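Male Sprague–Dawley rats (200-220 g) were trained in a two-lever FR 50 food-reinforced task to discriminate LSD (0.08 mg/kg) or DOI (0.4 mg/kg) from saline. Drugs were given i.p. in 0.9% saline 30 min before the session. Scoring was quantal: the lever first reaching 50 presses counted as selected, and %SDL is the percentage of rats choosing the drug lever.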"}},
  "note": "Values joined by “and” are separate entries in the source; they are usually repeats but may differ in a detail not shown here. Equal entries are not always repeated.",
  "data": [
    {"molecule": "COc1cc(CC(C)N)c(OC)cc1I", "note": "(stereo not given)", "values": [
      {"measurement": "SDL", "setting": "Rattus norvegicus [1]", "result": 56, "unit": "%"},
      {"measurement": "ED50", "setting": "Rattus norvegicus [2]", "result": 0.28, "unit": "µmol/kg"},
      {"measurement": "SDL", "setting": "Rattus norvegicus [3]", "result": 100, "unit": "%"},
      {"measurement": "SDL", "setting": "Rattus norvegicus [4]", "result": 89, "unit": "%"},
      {"measurement": "ED50", "setting": "Rattus norvegicus [5]", "result": 0.12, "unit": "µmol/kg"}
    ]},
    {"molecule": "CCN(CC)C(=O)[C@@H]1C=C2c3cccc4[nH]cc(c34)C[C@H]2N(C)C1", "note": "[LYSERGIDE]", "values": [
      {"measurement": "SDL", "setting": "Rattus norvegicus [6]", "result": 81, "unit": "%"},
      {"measurement": "SDL", "setting": "Rattus norvegicus [7]", "result": 100, "unit": "%"},
      {"measurement": "ED50", "setting": "Rattus norvegicus [2]", "result": 0.026, "unit": "µmol/kg"},
      {"measurement": "SDL", "setting": "Rattus norvegicus [8]", "result": 46, "unit": "%"},
      {"measurement": "SDL", "setting": "Rattus norvegicus [9]", "result": 78, "unit": "%"},
      {"measurement": "ED50", "setting": "Rattus norvegicus [5]", "result": 0.012, "unit": "µmol/kg"}
    ]},
    {"molecule": "COc1ccc2[nH]cc(CCN(C)C)c2c1", "note": "[MEBUFOTENIN]", "values": [
      {"measurement": "K0.5", "setting": "[10]", "result": 21, "unit": "nM"},
      {"measurement": "Ki", "setting": "[11]", "result": 1600, "unit": "nM"}
    ]},
    {"molecule": "COc1ccc2[nH]cc(C3CCN(C)C3)c2c1", "note": "(stereo not given)", "values": [
      {"measurement": "SDL", "setting": "Rattus norvegicus [12]", "result": 50, "unit": "%"},
      {"measurement": "K0.5", "setting": "[10]", "result": 150, "unit": "nM"},
      {"measurement": "SDL", "setting": "Rattus norvegicus [13]", "result": "33% and 14%"},
      {"measurement": "Ki", "setting": "[11]", "result": 1300, "unit": "nM"}
    ]},
    {"molecule": "COc1ccc2[nH]cc(C[C@@H]3CCCN3C)c2c1", "values": [
      {"measurement": "K0.5", "setting": "[10]", "result": 64, "unit": "nM"},
      {"measurement": "Ki", "setting": "[11]", "result": "> 9400", "unit": "nM"}
    ]},
    {"molecule": "CN1CCC[C@H]1Cc1c[nH]c2cc(O)ccc12", "values": [
      {"measurement": "K0.5", "setting": "[10]", "result": 290, "unit": "nM"},
      {"measurement": "Ki", "setting": "[11]", "result": 4700, "unit": "nM"}
    ]},
    {"molecule": "CN(C)CCc1c[nH]c2cccc(O)c12", "note": "[PSILOCIN]", "values": [
      {"measurement": "K0.5", "setting": "[10]", "result": 6, "unit": "nM"},
      {"measurement": "Ki", "setting": "[11]", "result": 390, "unit": "nM"}
    ]},
    {"molecule": "CN1CCC(c2c[nH]c3cccc(O)c23)C1", "note": "(stereo not given)", "values": [
      {"measurement": "K0.5", "setting": "[10]", "result": 82, "unit": "nM"},
      {"measurement": "Ki", "setting": "[11]", "result": 440, "unit": "nM"}
    ]},
    {"molecule": "CN1CCC[C@@H]1Cc1c[nH]c2cc(O)ccc12", "values": [
      {"measurement": "SDL", "setting": "Rattus norvegicus [14]", "result": 100, "unit": "%"},
      {"measurement": "SDL", "setting": "Rattus norvegicus [15]", "result": "64% and 43%"},
      {"measurement": "ED50", "setting": "Rattus norvegicus [16]", "result": 0.11, "unit": "µmol/kg"},
      {"measurement": "ED50", "setting": "Rattus norvegicus [17]", "result": 0.06, "unit": "µmol/kg"},
      {"measurement": "ED50", "setting": "Rattus norvegicus [18]", "result": 0.25, "unit": "µmol/kg"},
      {"measurement": "SDL", "setting": "Rattus norvegicus [19]", "result": 30, "unit": "%"},
      {"measurement": "SDL", "setting": "Rattus norvegicus [20]", "result": "40% and 14%"},
      {"measurement": "K0.5", "setting": "[10]", "result": 13, "unit": "nM"},
      {"measurement": "ED50", "setting": "Rattus norvegicus [21]", "result": 0.47, "unit": "µmol/kg"},
      {"measurement": "Ki", "setting": "[11]", "result": 210, "unit": "nM"}
    ]},
    {"molecule": "COc1ccc2[nH]cc(C[C@H]3CCCN3C)c2c1", "values": [
      {"measurement": "ED50", "setting": "Rattus norvegicus [16]", "result": 0.11, "unit": "µmol/kg"},
      {"measurement": "SDL", "setting": "Rattus norvegicus [22]", "result": 100, "unit": "%"},
      {"measurement": "ED50", "setting": "Rattus norvegicus [17]", "result": 0.14, "unit": "µmol/kg"},
      {"measurement": "ED50", "setting": "Rattus norvegicus [18]", "result": 0.44, "unit": "µmol/kg"},
      {"measurement": "SDL", "setting": "Rattus norvegicus [7]; 0.08 mg/kg", "result": "20% and 43%"},
      {"measurement": "K0.5", "setting": "[10]", "result": 9.5, "unit": "nM"},
      {"measurement": "SDL", "setting": "Rattus norvegicus [23]", "result": "82% and 88%"},
      {"measurement": "SDL", "setting": "Rattus norvegicus [24]", "result": 63, "unit": "%"},
      {"measurement": "ED50", "setting": "Rattus norvegicus [21]", "result": 0.32, "unit": "µmol/kg"},
      {"measurement": "Ki", "setting": "[11]", "result": 400, "unit": "nM"}
    ]}
  ]
}
